Assay outcomes as filed in PubChem.
DAX1 inh-1: DAX1 (NR0B1) inhibition, primary screen; HEK293T StAR-luciferase reporter, SF-1/DAX-1 repression relief; inhibition, % at 6.8 µM; 370,000 tested, 1.1% active;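 active = inhibition above the mean over all tested compounds plus 3 SD, cut at about 3.6% in these data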;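 note: 0% = DAX-1 cells with DMSO and 100% = cells lacking DAX-1 with DMSO; higher inhibition means more luminescence from relief of DAX-1 repression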
NR2E3 ag-1: agonists of human NR2E3 nuclear receptor; Q9Y5X4; CHO-S Gal4-NCOR/VP16-NR2E3 two-hybrid, luciferase; inhibition of corepressor binding, % at 3.98 µM; 360,000 tested, 0.35% active; AID 602229;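 active = inhibition above the mean of all tested compounds plus 3 SD, cut at about 70% in these data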;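 note: 0% = DMSO with NR2E3 transfected cells and 100% = cells lacking NR2E3 construct; higher means lower luciferase signal from less NR2E3 corepressor binding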
Target sequence (Q9Y5X4 whole entry, looked up, the tested form may be a part): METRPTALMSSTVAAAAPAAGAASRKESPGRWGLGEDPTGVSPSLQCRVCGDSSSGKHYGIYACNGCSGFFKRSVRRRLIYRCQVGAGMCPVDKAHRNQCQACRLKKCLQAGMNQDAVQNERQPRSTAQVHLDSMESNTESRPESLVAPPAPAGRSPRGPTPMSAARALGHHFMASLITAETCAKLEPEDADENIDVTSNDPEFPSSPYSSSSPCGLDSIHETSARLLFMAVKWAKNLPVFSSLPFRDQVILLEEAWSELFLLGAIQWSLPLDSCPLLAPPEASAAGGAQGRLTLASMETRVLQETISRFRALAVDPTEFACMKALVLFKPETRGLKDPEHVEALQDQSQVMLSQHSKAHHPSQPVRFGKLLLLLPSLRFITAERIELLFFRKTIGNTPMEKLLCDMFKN
SMARCA2 activ: SMARCA2 function activation, primary screen; MG213 cells, MMTV-luciferase reporter, dexamethasone, overnight; activation, % at 9.1 µM; 370,000 tested, 1% active; AID 652017; in the data active = activation above about 7.8%;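 note: 0% = vehicle wells and 100% = reference activator wells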
NR2E3 ag-2: NR2E3 (human) agonism; Q9Y5X4; GST-NR2E3/biotin-RetCOR TR-FRET, 1536-well; inhibition of corepressor binding, % at 4.78 µM; 320,000 tested, 0.12% active; AID 2300;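 active = percent inhibition above the cutoff of mean plus 3 SD of all tested compounds, set per screening campaign, cut at about 20% in these data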;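 note: 0% = DMSO wells and 100% = biotin wells as full block of FRET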
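Format: 1536-well format; test system: GST-NR2E3 and biotin-RetCOR proteins; read-out basis: percent inhibition of TR-FRET ratio; timing: 5 h incubation at 4 °C; detection: time-resolved FRET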
DAX1 inh-2: NR0B1 (DAX1) inhibition | AID 504766 | HEK293 Gal4-DAX1 luciferase reporter, luminescence | inhibition, % at 6.75 µM | 340,000 tested, 0.99% active | P51843;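 active = inhibition above the mean over all tested compounds plus 3 SD, cut at about 4.2% in these data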;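 note: 0% = DAX1-transfected cells with DMSO and 100% = empty-vector control cells with DMSO; inhibition shows as a rise in luminescence from relieved DAX1 repression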
Target sequence (P51843 207-470 limits assumed): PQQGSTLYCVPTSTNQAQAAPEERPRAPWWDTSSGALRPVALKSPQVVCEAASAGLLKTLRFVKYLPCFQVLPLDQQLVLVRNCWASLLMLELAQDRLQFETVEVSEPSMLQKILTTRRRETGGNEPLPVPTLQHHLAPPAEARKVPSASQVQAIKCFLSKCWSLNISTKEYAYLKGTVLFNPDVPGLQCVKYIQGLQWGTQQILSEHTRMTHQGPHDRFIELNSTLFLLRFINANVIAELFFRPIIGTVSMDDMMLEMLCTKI
GASC-1 inh: inhibitors of human GASC-1 (JMJD2C) demethylase. Q9H3R0. GST-JMJD2C(1-420) H3K9me3 demethylation, DELFIA europium. 330,000 tested, 0.069% active. AID 2099. inhibition, % at 2.35 µM;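 active = more than half of a compound's replicate wells show inhibition beyond 50%, single wells judged on their own value; inconclusive = some, but no more than half, of replicates pass 50% inhibition; inactive = no replicate passes 50% inhibition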;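 note: signal counts dimethyl H3K9 product captured on neutravidin plate; 0% = median of DMSO wells and 100% = 0.3 times that DMSO median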
* = called active by the depositor; ? = inconclusive; / = not tested or not shown; ! = repeats disagree. The list is not random: actives were taken first. Their share in the collection is about 3.2%.

SMILES | DAX1 inh-1 | NR2E3 ag-1 | SMARCA2 activ | NR2E3 ag-2 | DAX1 inh-2 | GASC-1 inh
COc1ccc(NC(=O)Nc2ccc3c(c2)C(=O)N([C@H](C)CO)C[C@H](C)[C@@H](CN(C)S(=O)(=O)c2ccc(OC)cc2)O3)cc1 | 0 | -20 | 0 | / | 6.4* | 29
O=C(CN1C(=O)c2ccc([N+](=O)[O-])cc2C1=O)NC1CCS(=O)(=O)C1 (stereo not given) | 0 | -10 | -4 | -4 | 5.6* | -4
O=c1oc2ccccc2c(Nc2ccccc2O)c1[N+](=O)[O-] | 0 | -17 | -1 | -2 | 0 | 2
COC(=O)c1cc(-c2ccc(OC)c(OC)c2)c(=O)n2c1CCC2 | 0 | / | -1 | / | / | /
CCOC(=O)[C@]12CCCCC/C=C\1N(Cc1ccc(OC)cc1)C(=O)[C@H]2CC(=O)NCc1cccc2ccccc12 | 0 | / | -4 | / | / | /
COc1ccc(CN2CCC(Cc3ccccc3)CC2)c(C)c1C | 0 | -16 | 0 | / | 4.3* | 4
COc1ccc(S(=O)(=O)N/N=C/c2ccc(OCCN3CCOCC3)c(OC)c2)cc1 | -1 | -6 | 1 | 2 | 0 | -20
O=C(O)CSc1nnc(Cc2cccc3ccccc23)n1-c1cc(C(F)(F)F)cc(C(F)(F)F)c1 | 0 | 6 | -3 | 1 | 5.7* | 1
CC1CCCC(C)N1C(=O)CSc1nc2ccccc2s1 (stereo not given) | 1 | -41 | 1 | 0 | 5.0* | 5
COc1ccc(/C=C2\SC(=O)N(CCc3nnc(N)s3)C2=O)cc1 | 4.1* | -62 | -1 | -2 | 2 | -16
CN1C(=O)c2cc(NC(=O)Cc3cccs3)ccc2OC[C@@H]2O[C@@H](CC(=O)N[C@H]3CCN(Cc4ccccc4)C3)CC[C@@H]21 | 0 | / | -2 | / | / | /
CC1(C)CC(=O)C=C(Nc2ccccc2NC(=O)c2cc(F)cc(F)c2)C1 | 0 | / | -4 | / | / | /
Cc1cc(NC(=O)CSc2nc(N)c(NC(=O)c3ccco3)c(=O)[nH]2)no1 | -1 | 10 | -4 | 10 | 7.5* | 3
Cc1ccc(-c2cc(C(=O)NN=Cc3ccc(-c4ccccc4)cc3)[nH]n2)cc1C | 1 | / | 4 | / | / | /
Cc1ccc(Cl)c(OCC(=O)OCC(=O)c2ccc[nH]2)c1 | -1 | 10 | -2 | / | 0 | -1
CC1(C)CC(=O)N(Cc2ccccc2)C(=O)C1 | -1 | 1 | -1 | -1 | 4.5* | -6
N/C(=N\OC(=O)c1ccccc1Br)c1cccc([N+](=O)[O-])c1 | 2 | -88 | 6 | 0 | 3 | -4
COc1cc(/C=N/OCC(=O)NC2CCCCC2C)ccc1OCc1ccc(Cl)cc1 (stereo not given) | 4.2* | -137 | 6 | -5 | 3 | 2
O=C(CSc1nnc(-c2cccc(Cl)c2)n1Cc1ccco1)Nc1ccc2c(c1)OCO2 | -2 | / | -5 | / | / | /
O=C(CC1C(=O)NCCN1Cc1ccccc1C(F)(F)F)NCCN1CCCCC1=O (stereo not given) | 0 | 5 | 0 | 1 | 1 | 2
COc1ccc(-c2csc(Nc3ccccn3)n2)cc1OC | 2 | -149 | 4 | 1 | 4.8* | -3
COc1ccc(NC(=O)Cc2ccccc2)cn1 | 0 | -6 | 2 | 6 | -1 | 3
Cc1ccc(NC(=O)CNC(=O)c2ccco2)nc1 | 0 | -5 | 0 | 2 | 0 | 7
CN(C)/C=N/c1nc(-c2ccc3ccccc3c2)cs1 | 2 | -113 | 3 | -5 | 5.0* | 3
CCC(C)NC(=O)c1ccc2c(Cl)c3c(nc2c1)CCC3 (stereo not given) | 3 | -22 | 4 | 3 | 5.7* | 1
SMILES | DAX1 inh-1 | NR2E3 ag-1 | SMARCA2 activ | NR2E3 ag-2 | DAX1 inh-2 | GASC-1 inh
CCOC(=O)C1(Cc2ccccc2)CCN(Cc2ccccc2[N+](=O)[O-])CC1 | -1 | / | -2 | / | / | /
c1ccc(-c2nnc(NC3=NCCC3)o2)cc1 | 4.1* | -112 | -2 | 0 | -1 | 4
CC(C)(C)c1ccc(C(=O)NC(=S)Nc2nc3c(s2)CCCC3)cc1 | -2 | 43 | -3 | -2 | 1 | -5
COc1ccc(NC(=O)CSc2nnc(-c3ccc(F)cc3)o2)cn1 | 4.0* | -20 | -1 | -1 | 2 | 3
COC1=C[C@H](C(=O)N[C@H]2CCCC[C@@H]2NC(C)=O)[C@H](C)[C@@H](c2ccccc2)CC1=O | 0 | / | -4 | / | / | /
COc1ccc(C2CC(=O)c3cc(OC)ccc3O2)cc1 (stereo not given) | 1 | 4 | 0 | / | -1 | /
Cc1ccc2cc(/C=N/Nc3nc4ccccc4[nH]3)c(Cl)nc2c1 | 2 | -47 | 7.8* | / | -1 | -2
O=C(COc1ccccc1O)Nc1ccccc1Cl | 1 | -50 | 2 | -1 | 2 | 22
CC(C)c1ccc(N=C2NN=C(c3cccs3)CS2)cc1 | 3 | -97 | 3 | -1 | 7.2* | 4
Cc1ccccc1Nc1nc2ccccc2s1 | 2 | -125 | 6 | -2 | 6.2* | 6
Cc1ccc(Cn2cc(CN3CC=CS3(=O)=O)nn2)cc1 | 0 | / | 0 | / | / | /
c1ccc(-c2c[nH]c3ccc(OCc4ccc5ccccc5n4)c(-c4ccccc4)c23)cc1 | 0 | / | 1 | / | / | /
c1csc(-c2nnsc2-c2nc3ccccc3[nH]2)c1 | 0 | -88 | 6 | 4 | 1 | -13
CN(C)CC(=O)N[C@@H]1C[C@@H]2O[C@@H](CO)CC[C@@H]2O[C@@H]1CCc1ccc(C2=CCCCC2)cc1 | 1 | / | -2 | / | / | /
O=C(CSc1nnc(NC2CCCCC2)s1)N1CCOCC1 | 4.1* | 6 | -3 | 2 | 1 | 13
FC(F)(F)c1ccc(Cn2ccc3ccc(-c4ccc5ccn(Cc6ccccc6)c5c4)cc32)cc1 | 0 | / | 3 | / | / | /
CC(C(=O)NC(C)(C)C)n1c(-c2ccc3c(c2)OCO3)nc2ccccc21 (stereo not given) | 0 | / | -3 | / | / | /
CCC1CCCCN1C(=O)CSc1nnc2nc(C)cc(C)n12 (stereo not given) | 4.0* | -27 | -3 | 4 | 0 | 1
CCc1c(C(=O)NNC(=S)Nc2ccc(S(=O)(=O)Nc3ncccn3)cc2)csc1C | 4.0* | -5 | -2 | -2 | 0 | 13
CN1OC[C@@H]2CN[C@H](c3ccc(-n4ccnc4)cc3)C[C@@H]21 | -1 | / | 0 | / | / | /
CCC(C)N(C(=O)CSc1nnc(-c2cc(OC)c(OC)c(OC)c2)o1)C(C)CC (stereo not given) | -2 | / | -6 | / | / | /
Cc1ccc(-c2nnc(SCC(=O)Nc3ccc4c(c3)OCCO4)n2-c2ccc(C)cc2)cc1 | 0 | / | -5 | / | / | /
